EBV gp42 block: Epstein-Barr virus gp42 inhibitors, primary screen, biochemical, uHTS, fluorescence polarization. Glycoprotein 42 (Epstein-Barr virus (strain AG876)), Q1HVG2. Fluorescence polarization binding assay, mP read-out. inhibition, % (tested at 21.74 µM). hit rate 0.42% among 220,000. AID 1085, 2008; in the data active = inhibition above about 50%
Target sequence (Q1HVG2 whole entry, looked up): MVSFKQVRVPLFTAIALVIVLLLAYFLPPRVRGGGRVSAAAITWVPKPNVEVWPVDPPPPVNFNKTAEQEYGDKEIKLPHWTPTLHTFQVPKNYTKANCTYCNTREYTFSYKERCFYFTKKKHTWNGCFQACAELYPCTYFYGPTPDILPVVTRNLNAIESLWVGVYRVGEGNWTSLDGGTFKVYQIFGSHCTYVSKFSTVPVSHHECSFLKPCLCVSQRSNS
TbMetRS inhib: T. brucei MetRS inhibitors, primary screen, biochemical, luminescence. purified T. brucei MetRS, ATP depletion, Kinase-Glo luminescence. inhibition, % at 11.9 µM. methionyl-tRNA synthetase (Trypanosoma brucei brucei). hit rate 0.4% among 360,000;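 active = inhibition above a per-plate cutoff of the control wells' mean inhibition plus 3 SD, cut at about 5.5% in these data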
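Dosing: 11.9 µM single point; system: parasite MetRS enzyme; technique: luminescence of leftover ATP; times: 15 min enzyme-compound preincubation, 2 h reaction, 10 min detection, 25 °C; replicates: each compound tested once; read-out basis: percent inhibition relative to median high and low control wells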
CHOP inhibitor: inhibitors of CHOP promoter induction, primary screen, cell-based, unfolded protein response, luciferase reporter. AID 2732, 2010. inhibition, % at 10 µM. CHO-K1 CHOP-promoter luciferase, tunicamycin-induced, 15-18 h. hit rate 3.8% among 220,000;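 active = compounds that reduced the stress-induced luciferase reporter signal by more than about 70% of percent inhibition, limit read from the data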
WT yeast gro inh: growth inhibition of WT strain, primary screen, mitochondrial fusion inhibitor project, WT and mutant strains, chemical genetic; mitochondrial fusion phenotypic screen; hit rate 2.1% among 190,000; inhibition, % at 10 µM; in the data active = inhibition above about 58%; tested in S. cerevisiae
MPTP block: mitochondrial permeability transition pore inhibitors, primary screen, biochemical, isolated mouse mitochondria, absorbance; Ca2+ swelling absorbance, 30 min; inhibition, % at 10 µM; hit rate 1.4% among 360,000; AID 602449, 2012;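 active = inhibition of 50% or more, scaled per plate between neutral and stimulator controls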
NR3A LBD binder: binders of NR3A ligand-binding domain, primary screen, biophysical, differential scanning fluorimetry, uHTS | Tm shift relative to glycine control, % at 25 µM | hit rate 2.5% among 340,000 | NR3A LBD differential scanning fluorimetry, Tm shift; 0% = protein alone, 100% = glycine-bound protein | AID 1259313, 2017;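 active = melting temperature shift of at least 10% of the positive control shift, at one fixed dose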
Of the large screens only hits and unclear results are named; the others gave an inactive call. Hits are enriched below; roughly 6.4% of the tested compounds scored in any of these assays.

COc1ccccc1/C=C1\SC(=S)N(CCC(=O)NNC(=O)c2ccccc2OC)C1=O	none (no result: EBV gp42 block, CHOP inhibitor, WT yeast gro inh)
O=[N+]([O-])c1ccc(Cl)cc1N/N=C/c1ccncc1	none (no result: EBV gp42 block, CHOP inhibitor, WT yeast gro inh)
Cc1ccnc(NC(=O)CCC(=O)N(CC(=O)NCC2CCCO2)Cc2ccc(F)cc2)c1 (stereo not drawn)	NR3A LBD binder 11
CCc1cc2cc(C)c(C)cc2nc1SCC(=O)Nc1cc(C)on1	CHOP inhibitor 89
COc1ccccc1CNC(=O)c1ccc(S(=O)(=O)N(C)c2ccccc2)cc1	none (no result: EBV gp42 block, CHOP inhibitor, WT yeast gro inh)
Cc1ccc2nc(SCC(=O)Nc3cccc(S(N)(=O)=O)c3)[nH]c2c1	none (no result: WT yeast gro inh)
Cc1ccc(Sc2ccc(CN3CCCCC3)cc2[N+](=O)[O-])cc1	WT yeast gro inh 61
Cc1sc2ncnc(N3CCC(C(=O)NNC(=O)COc4ccc(Cl)cc4)CC3)c2c1C	none (no result: EBV gp42 block, CHOP inhibitor, WT yeast gro inh)
O=C1CCCC2=C1Sc1ccccc1N2	EBV gp42 block 65 (no result: WT yeast gro inh)
CC(C)n1c2ccccc2c2nc3ccccc3nc21	CHOP inhibitor 72
N#Cc1cn(CCOc2ccccc2F)c2ccccc12	CHOP inhibitor 74
COc1ccc(-c2nc(/C=C3\C(C)=Nc4ccccc43)c(O)o2)cc1	none
CC(C)C(C)NC(=O)CSc1nnc(-c2c[nH]c3ccccc23)o1 (stereo not drawn)	none
CNC(=O)C(=O)NCC1OCCN1S(=O)(=O)c1ccc(C)cc1 (stereo not drawn)	NR3A LBD binder 11.1 (no result: EBV gp42 block, CHOP inhibitor, WT yeast gro inh)
CCCOc1ccc(/C=N/Nc2ccc(C(=O)O)cc2)c(OCCC)c1	NR3A LBD binder 21
CCCCOC1(c2ccccc2)OC(=O)c2ccccc21 (stereo not drawn)	CHOP inhibitor 81
NNC(=O)c1cc(-c2ccc(O)cc2)nc2ccc(Br)cc12	NR3A LBD binder 11 (no result: WT yeast gro inh)
O=C(N/N=C/c1ccccc1OCC(=O)N1CCCC1)C(=O)Nc1ccccc1F	none
COc1ccc(/C=N/NC(=O)Cc2csc(Nc3cccc(C(F)(F)F)c3)n2)cc1C	CHOP inhibitor 81, NR3A LBD binder 22
Cc1nn(-c2ccc(F)cc2)c(Cl)c1/C=N/NC(=O)c1ccc(O)cc1	none
CCNC(=O)COC(=O)/C=C/c1cccc([N+](=O)[O-])c1	none
O=C(CC1C=Cc2ccccc2N1C(=O)c1ccccc1)c1ccccc1 (stereo not drawn)	NR3A LBD binder 10 (no result: WT yeast gro inh)
CCOc1ccc(NC(=O)c2ccc(NS(=O)(=O)c3cccc4cccnc34)cc2)cc1	NR3A LBD binder 17.4 (no result: EBV gp42 block, CHOP inhibitor, WT yeast gro inh)
Cc1ccc(S(=O)(=O)C2(C(=O)N3CCCCCC3)CC2)cc1	none
Cc1cccc(-c2cc(=O)c(C(=O)O)cn2-c2ccc(F)cc2F)c1	NR3A LBD binder 13 (no result: WT yeast gro inh)
Fc1ccccc1N1CC(c2ccccc2)C(c2cccs2)=N1 (stereo not drawn)	CHOP inhibitor 71
O=[N+]([O-])c1cccc2c(Br)[nH]nc12	none (no result: EBV gp42 block, TbMetRS inhib, WT yeast gro inh, MPTP block, NR3A LBD binder)
CC1=NN(c2cccc(C(=O)O)c2)C(=O)/C1=C\C=C/c1ccccc1	CHOP inhibitor 93, NR3A LBD binder 12
C=CCN1C(=O)/C(=C/c2ccc(O)cc2)S/C1=N/c1nccs1	NR3A LBD binder 20
COc1ccc(S(=O)(=O)Nc2ccc(C)cc2)cc1N(C)S(=O)(=O)c1ccc(Cl)cc1	none
Cc1ccc(C)c(-c2cc(C(=O)NC3CC3)c3ccccc3n2)c1	none (no result: EBV gp42 block, CHOP inhibitor, WT yeast gro inh)
CC(=O)Nc1ccc(NS(=O)(=O)c2ccc(Cl)s2)cc1	none
